Experimental data published in ChEMBL document CHEMBL1142454, “Synthesis and evaluation of novel 4-amino-4,6-androstadiene-3,17-dione: an analog of formestane” (2008).

Key:
Assay type in all cases: functional
Design in all cases: scale not given: the % may be the effect or the level left
KM12 = test: Antitumor activity against human KM12 cells assessed as reduction of cell growth at 10 uM after 48 hrs by SRB assay
Summary of the method: (§1)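 NCI 60-cell-line primary screen, single dose 10^-5 M (final). Cells grown in RPMI 1640 with 5% FBS and 2 mM L-glutamine, seeded at 5000–40,000 cells/well and preincubated 24 h at 37 °C, 5% CO2. Compound is dissolved in DMSO, diluted in medium with gentamicin, and exposed 48 h. Cells are fixed with 10% TCA (final) and stained with 0.4% SRB; absorbance is read at 515 nm. Readout is growth percentage.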

CCRF-CEM = test: Antitumor activity against human CCRF-CEM cells assessed as reduction of cell growth at 10 uM after 48 hrs by SRB assay; summary of the method: as §1
SK-MEL-28 = test: Antitumor activity against human SK-MEL-28 cells assessed as reduction of cell growth at 10 uM after 48 hrs by SRB assay; summary of the method: as §1
SNB-19 = test: Antitumor activity against human SNB-19 cells assessed as reduction of cell growth at 10 uM after 48 hrs by SRB assay; summary of the method: as §1
HL-60(TB) = test: Antitumor activity against human HL-60(TB) cells assessed as reduction of cell growth at 10 uM after 48 hrs by SRB assay; summary of the method: as §1
DU-145 = test: Antitumor activity against human DU145 cells assessed as reduction of cell growth at 10 uM after 48 hrs by SRB assay; summary of the method: as §1
HCT-15 = test: Antitumor activity against human HCT-15 cells assessed as reduction of cell growth at 10 uM after 48 hrs by SRB assay; summary of the method: as §1
Malme-3M = test: Antitumor activity against human MALME-3M cells assessed as reduction of cell growth at 10 uM after 48 hrs by SRB assay; summary of the method: as §1
NCI-H522 = test: Antitumor activity against human NCI-H522 cells assessed as reduction of cell growth at 10 uM after 48 hrs by SRB assay; summary of the method: as §1
OVCAR-5 = test: Antitumor activity against human OVCAR5 cells assessed as reduction of cell growth at 10 uM after 48 hrs by SRB assay; summary of the method: as §1
SF-539 = test: Antitumor activity against human SF-539 cells assessed as reduction of cell growth at 10 uM after 48 hrs by SRB assay; summary of the method: as §1
SW-620 = test: Antitumor activity against human SW620 cells assessed as reduction of cell growth at 10 uM after 48 hrs by SRB assay
Summary of the method: (§2)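 NCI-60 one-dose primary screen at 10^-5 M final. Cells grown in RPMI 1640 with 5% FBS and 2 mM L-glutamine, plated at 5000–40,000 cells/well and preincubated 24 h at 37 °C, 5% CO2. Drug stocks in DMSO, diluted in medium with gentamicin. Exposure 48 h, then fixed in situ with TCA (10% final) for 60 min at 4 °C. Stained with 0.4% SRB in 1% acetic acid, bound dye solubilized in 10 mM trizma base, absorbance read at 515 nm. Reported as mean growth percent; negative values indicate cell kill.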

M14 = test: Antitumor activity against human M14 cells assessed as reduction of cell growth at 10 uM after 48 hrs by SRB assay; summary of the method: as §1
HCC 2998 = test: Antitumor activity against human HCC2998 cells assessed as reduction of cell growth at 10 uM after 48 hrs by SRB assay; summary of the method: as §1
A549 = test: Antitumor activity against human A549/ATCC cells assessed as reduction of cell growth at 10 uM after 48 hrs by SRB assay; summary of the method: as §1
T47D = test: Antitumor activity against human T47D cells assessed as reduction of cell growth at 10 uM after 48 hrs by SRB assay; summary of the method: as §2
SF-268 = test: Antitumor activity against human SF-268 cells assessed as reduction of cell growth at 10 uM after 48 hrs by SRB assay; summary of the method: as §1
OVCAR-4 = test: Antitumor activity against human OVCAR4 cells assessed as reduction of cell growth at 10 uM after 48 hrs by SRB assay; summary of the method: as §1
K562 = test: Antitumor activity against human K-562 cells assessed as reduction of cell growth at 10 uM after 48 hrs by SRB assay; summary of the method: as §1
MDA-MB-231 = test: Antitumor activity against human MDA-MB-231/ATCC cells assessed as reduction of cell growth at 10 uM after 48 hrs by SRB assay; summary of the method: as §1
NCI-H460 = test: Antitumor activity against human NCI-H460 cells assessed as reduction of cell growth at 10 uM after 48 hrs by SRB assay; summary of the method: as §1
NCI-H226 = test: Antitumor activity against human NCI-H226 cells assessed as reduction of cell growth at 10 uM after 48 hrs by SRB assay; summary of the method: as §1
IGROV-1 = test: Antitumor activity against human IGROV1 cells assessed as reduction of cell growth at 10 uM after 48 hrs by SRB assay; summary of the method: as §1
CAKI-1 = test: Antitumor activity against human Caki-1 cells assessed as reduction of cell growth at 10 uM after 48 hrs by SRB assay; summary of the method: as §1
MCF7 = test: Antitumor activity against human MCF7 cells assessed as reduction of cell growth at 10 uM after 48 hrs by SRB assay; summary of the method: as §1
SF-295 = test: Antitumor activity against human SF-295 cells assessed as reduction of cell growth at 10 uM after 48 hrs by SRB assay; summary of the method: as §1
UACC-62 = test: Antitumor activity against human UACC-62 cells assessed as reduction of cell growth at 10 uM after 48 hrs by SRB assay; summary of the method: as §2
MOLT-4 = test: Antitumor activity against human MOLT-4 cells assessed as reduction of cell growth at 10 uM after 48 hrs by SRB assay; summary of the method: as §1
PC-3 = test: Antitumor activity against human PC-3 cells assessed as reduction of cell growth at 10 uM after 48 hrs by SRB assay; summary of the method: as §1
SK-MEL-5 = test: Antitumor activity against human SK-MEL-5 cells assessed as reduction of cell growth at 10 uM after 48 hrs by SRB assay; summary of the method: as §1
UACC-257 = test: Antitumor activity against human UACC-257 cells assessed as reduction of cell growth at 10 uM after 48 hrs by SRB assay; summary of the method: as §2
TK-10 = test: Antitumor activity against human TK-10 cells assessed as reduction of cell growth at 10 uM after 48 hrs by SRB assay; summary of the method: as §2
HOP-62 = test: Antitumor activity against human HOP-62 cells assessed as reduction of cell growth at 10 uM after 48 hrs by SRB assay; summary of the method: as §1
NCI-H322M = test: Antitumor activity against human NCI-H322M cells assessed as reduction of cell growth at 10 uM after 48 hrs by SRB assay; summary of the method: as §1
UO-31 = test: Antitumor activity against human UO-31 cells assessed as reduction of cell growth at 10 uM after 48 hrs by SRB assay; summary of the method: as §2
ACHN = test: Antitumor activity against human ACHN cells assessed as reduction of cell growth at 10 uM after 48 hrs by SRB assay; summary of the method: as §1
SR = test: Antitumor activity against human SR cells assessed as reduction of cell growth at 10 uM after 48 hrs by SRB assay; summary of the method: as §2

Row | SMILES | Activity (KM12) | Activity (CCRF-CEM) | Activity (SK-MEL-28) | Activity (SNB-19) | Activity (HL-60(TB)) | Activity (DU-145) | Activity (HCT-15) | Activity (Malme-3M) | Activity (NCI-H522) | Activity (OVCAR-5) | Activity (SF-539) | Activity (SW-620) | Activity (M14) | Activity (HCC 2998) | Activity (A549) | Activity (T47D) | Activity (SF-268) | Activity (OVCAR-4) | Activity (K562) | Activity (MDA-MB-231) | other results
1 | C[C@]12CCC(=O)C(N)=C1C=C[C@@H]1[C@@H]2CC[C@]2(C)C(=O)CC[C@@H]12.Cl | 39.52% | 6.62% | 103.4% | 102.8% | 52.53% | 62.36% | 72.99% | 70.81% | 76.59% | 107.69% | 82.75% | 15.36% | 79.51% | 96.01% | 103.34% | 73.66% | 89.03% | 61.98% | -26.94% | 100.87% | Activity (NCI-H460): 83.77%; Activity (NCI-H226): 96.3%; Activity (IGROV-1): 49.46%; Activity (CAKI-1): 84.08%; Activity (MCF7): -15.97%; Activity (SF-295): 105.1%; Activity (UACC-62): 81.02%; Activity (MOLT-4): 57.2%; Activity (PC-3): 46.51%; Activity (SK-MEL-5): 69.71%; Activity (UACC-257): 86.69%; Activity (TK-10): 85.59%; Activity (HOP-62): 111.88%; Activity (NCI-H322M): 88.38%; Activity (UO-31): 64.59%; Activity (ACHN): 88.16%
2 | C[C@]12CC[C@H]3[C@@H](CCC4=CC(=O)CC[C@@]43CF)[C@@H]1CCC2=O | 117.01% | 88.21% | 116.5% | 109.3% | 112.8% | 116.2% | 106.17% | 94.17% | 87.35% | 118.37% | 105.8% | 125.89% | 102.8% | 139.86% | 99.26% | 39.44% | 109.8% | 98.85% | 93.48% | 117.71% | Activity (NCI-H460): 108.88%; Activity (NCI-H226): 111.29%; Activity (IGROV-1): 62.42%; Activity (CAKI-1): 111%; Activity (MCF7): 130.43%; Activity (SF-295): 106.3%; Activity (UACC-62): 114.6%; Activity (MOLT-4): 106.1%; Activity (SK-MEL-5): 108.7%; Activity (UACC-257): 97.04%; Activity (TK-10): 114.8%; Activity (SR): 118.7%; Activity (HOP-62): 123.96%; Activity (NCI-H322M): 101.55%; Activity (UO-31): 87.76%; Activity (ACHN): 119.9%
3 | C[C@]12CCC(=O)C(Oc3ccccc3)=C1CC[C@@H]1[C@@H]2CC[C@]2(C)C(=O)CC[C@@H]12 | 115.72% | 90.45% | 119.81% | 114.92% | 105.95% | 107.32% | 94.74% | 120.52% | 87.31% | 97.47% | 106.75% | 120.45% | 102.62% | 128.78% | 100.25% | 116.7% | 113.44% | 100.72% | 86.08% | 109.86% | Activity (NCI-H460): 77.42%; Activity (NCI-H226): 96.55%; Activity (IGROV-1): 55.73%; Activity (CAKI-1): 112.48%; Activity (MCF7): 103.22%; Activity (SF-295): 124.31%; Activity (UACC-62): 87.46%; Activity (MOLT-4): 105.63%; Activity (PC-3): 89.25%; Activity (SK-MEL-5): 94.23%; Activity (UACC-257): 108.45%; Activity (TK-10): 122.99%; Activity (SR): 66.91%; Activity (HOP-62): 106.47%; Activity (NCI-H322M): 106.72%; Activity (UO-31): 76.98%; Activity (ACHN): 105.72%
4 | CCOC1=C2CC[C@@H]3[C@H](CC[C@]4(C)C(=O)CC[C@@H]34)[C@@]2(C)CCC1=O | 123.89% | 91.63% | 135.2% | 112.3% | 112.2% | 123.2% | 110.45% | 87.47% | 91% | 101.66% | 111.3% | 120.57% | 103.8% | 125.75% | 97.79% | 117.94% | 128.3% | 96.98% | 94.09% | 106.73% | Activity (NCI-H460): 83.36%; Activity (NCI-H226): 98.58%; Activity (IGROV-1): 85.75%; Activity (CAKI-1): 115.2%; Activity (MCF7): 108.56%; Activity (SF-295): 114%; Activity (UACC-62): 90.78%; Activity (MOLT-4): 98.59%; Activity (PC-3): 96.5%; Activity (SK-MEL-5): 99.39%; Activity (UACC-257): 117.1%; Activity (TK-10): 100.6%; Activity (SR): 104.9%; Activity (HOP-62): 103.52%; Activity (NCI-H322M): 95.97%; Activity (UO-31): 85.82%; Activity (ACHN): 105.1%
